Assay outcomes as filed in PubChem BioAssay.
This is a sample that favours compounds with a hit; in the whole collection about 8.9% have one here.
HSV replic up = enhancers of HSV replication in host cells, fold increase, host cell viability | 220,000 compounds, 0.005% hits | HSV replication augmentation in cells | AID 1956, 2009 | maximum fold increase; in the data active means maximum fold increase above about 1.5; tested in PC3 cells
bCat nuc transl = modulators of beta-catenin nuclear translocation, primary screen, imaging, HeLa cells, immunofluorescence, high-content; nuclear translocation activity, % at 5 µM; 190,000 compounds, 0.3% hits; AID 1665, 2009;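 active means nuclear translocation activity above 50% at 5 µM, with a well cell count of 50 or more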;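 further: per-cell ratio of nuclear to cytoplasmic median beta-catenin stain intensity; plate controls were DMSO negative control for no effect and GSK-3 inhibitor IX positive control for full effect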
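Test system: human HeLa cells, native beta-catenin. Compound dosing: 5 µM primary single dose, 0.1% DMSO, 0.02–20 µM confirmation series. Incubation: compound exposure 24 h at 37°C. Detection: beta-catenin immunostaining with DAPI counterstain, 20x imaging, 6 fields/well. Read-out basis: Nuclear/cytoplasmic beta-catenin signal ratio, % activation.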
MT stabilizer = microtubule stabilizers in HeLa cells, primary screen, imaging, high-content imaging; HeLa tubulin immunostaining HCS, 24 h; share of cells brighter than vehicle mean+2SD; % tubulin-high responders, % at 10 µM; 200,000 compounds, 0.83% hits; AID 2205, 2009;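 active means plate Z-score above 3 for both tubulin-high and condensed-nucleus cell shares, with cell loss under 80%, at 10 µM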;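 further: anti alpha tubulin signal scored within the nucleus-defined area of each cell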
L major viab = Leishmania major promastigote growth inhibition, primary screen. Leishmania major promastigotes, resazurin fluorescence viability. inhibition, % at 10 µM. 200,000 compounds, 9% hits. AID 1063, 2008; in the data active means inhibition above about 50%;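 further: promastigotes grown with compound for 44 hours at 28 °C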
Dynein cargo inh = inhibitors of GR-EGFP nuclear translocation, primary screen, dynein cargo transport inhibitor project, imaging, high-content, 3617.4 mouse cells; test concentration mostly 20 µM; stimulated with dexamethasone, 1 µM; stronger effect = lower value; z-score, hits read low; 220,000 compounds, 0.47% hits;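 active means plate z-score of nuclear minus cytoplasmic receptor signal below a set negative limit, without overly bright fluorescence or cell loss, cut at about -3.5 in these data, passing the limit was not always enough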;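 further: z-score of nuclear minus cytoplasmic ring GR-EGFP intensity difference per well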
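Also added: dexamethasone, 1.0 µM final. Medium: tet-free, stripped-serum medium. Detection: fixed, Hoechst-stained cells imaged at 10x for EGFP. Read-out: nuclear-to-cytoplasmic GR-EGFP distribution per well. Times: induction 48 h, compound 1 h, agonist 30 min.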
* marks the source's active call; other numbers are inactive results.

Results for O=C(CCc1nc2ccccc2n1-c1ccccc1)NCCO ?
HSV replic up: inactive; bCat nuc transl: -0.3; MT stabilizer: 2.8; L major viab: 55.7*; Dynein cargo inh: 2.1

Results for COc1ccc(CCn2c(N)c(C(=O)NCc3ccco3)c3nc4ccccc4nc32)cc1 ?
HSV replic up: inactive; bCat nuc transl: 13.5; MT stabilizer: 15.2*; L major viab: 23.7; Dynein cargo inh: 0.388

Results for CC(C)(CNC(=O)c1ccc([N+](=O)[O-])c(Cl)c1)CNC(=O)c1ccc([N+](=O)[O-])c(Cl)c1 ?
HSV replic up: inactive; MT stabilizer: 4.1; L major viab: 88.3*; Dynein cargo inh: -1.25

Results for CCOC(=O)c1cnc2c(OC)cccc2c1NCc1cccnc1 ?
HSV replic up: inactive; bCat nuc transl: -0.8; MT stabilizer: 2.6; L major viab: 19.0; Dynein cargo inh: 2.71

What do the screens show for `O=C(O)c1cn(-c2ccccc2)c(=O)c2ccccc12`?
HSV replic up: inactive; bCat nuc transl: -1.8; MT stabilizer: 2.1; L major viab: -4.9; Dynein cargo inh: 0.803

How did CC(=O)Nc1cccc(Nc2nc(-c3ccccc3)nc3ccccc23)c1 do in these assays?
bCat nuc transl: -0.8; MT stabilizer: 2.4; L major viab: 17.1; Dynein cargo inh: 1.61

What do the screens show for `CCOC(=O)C1=C(C)N=c2s/c(=C\c3ccc(OC(C)=O)c(OCC)c3)c(=O)n2C1/C=C/c1ccccc1` (centres undefined)?
HSV replic up: inactive; bCat nuc transl: 2.7; MT stabilizer: 2.5; L major viab: 49.2; Dynein cargo inh: -2.12

How did COC(=O)c1cc(C(=O)OC)cc(-n2c(C)cc(C(=O)COC(=O)CNS(=O)(=O)c3ccc(C)cc3)c2C)c1 do in these assays?
HSV replic up: inactive; bCat nuc transl: 0.4; MT stabilizer: 3.5; L major viab: 90.4*; Dynein cargo inh: -0.593

What do the screens show for `Cc1noc(/C=C/NCc2cccnc2)c1S(=O)(=O)N(C)CC(=O)N1CCc2ccccc21`?
HSV replic up: inactive; MT stabilizer: 2.2; L major viab: -5.8; Dynein cargo inh: -0.828

How did O=C(O)c1cc(-c2ccccc2)nc2nc(N3CCCCC3)sc12 do in these assays?
HSV replic up: inactive; bCat nuc transl: -7.9; MT stabilizer: 5.2; L major viab: -4.8; Dynein cargo inh: 0.296

Results for CN1C(=O)c2ccccc2C(C(=O)O)C1c1cccc(F)c1 (centres undefined) ?
HSV replic up: inactive; bCat nuc transl: 3.0; MT stabilizer: 2.7; L major viab: -0.1; Dynein cargo inh: -0.41

What do the screens show for `CC(=O)N(c1ccccc1)C1CCCC1`?
HSV replic up: inactive; bCat nuc transl: 2.3; MT stabilizer: 3.3; L major viab: -5.0; Dynein cargo inh: -0.339

How did CCC(C)NCCCOc1ccc(Cl)cc1C(C)(C)C (centres undefined) do in these assays?
HSV replic up: inactive; bCat nuc transl: -4.6; MT stabilizer: 4.1; L major viab: 99.7*; Dynein cargo inh: 1.31

Results for CCN(CC)c1ccc2cc(-c3nnc(-c4ccncc4)o3)c(=O)oc2c1 ?
HSV replic up: inconclusive; MT stabilizer: 2.9; L major viab: 67.7*; Dynein cargo inh: 0.915

What do the screens show for `Cc1oc2ccc(NS(=O)(=O)c3cccc4cccnc34)cc2c1C(=O)OC(C)C`?
HSV replic up: inactive; MT stabilizer: 3.4; L major viab: 8.6; Dynein cargo inh: -0.674

How did Cc1ccc(Cn2c(SCC(=O)N/N=C/c3ccc(C)o3)nc3ccccc32)cc1 do in these assays?
HSV replic up: inactive; bCat nuc transl: -1.0; MT stabilizer: 2.4; L major viab: 10.5; Dynein cargo inh: -0.687

How did O=S(=O)(c1ccccc1)N1CCN=C1SCc1ccc(Cl)cc1 do in these assays?
bCat nuc transl: -1.8; MT stabilizer: 2.7; L major viab: 99.8*; Dynein cargo inh: -0.62

Results for O=c1c2c3nc4ccccc4nc3n(Cc3ccccc3)c2ncn1Cc1ccco1 ?
HSV replic up: inactive; bCat nuc transl: -2.3; MT stabilizer: 3.5; L major viab: -0.6; Dynein cargo inh: -1.25

What do the screens show for `O=c1c2ccccc2nc(SCc2nnc(-c3ccccc3)o2)n1-c1ccc(F)cc1F`?
HSV replic up: inactive; bCat nuc transl: -3.0; MT stabilizer: 1.9; L major viab: 77.6*; Dynein cargo inh: -0.748

Results for O=C(Nc1ccccc1Cl)c1ccc(S(=O)(=O)N2CCOCC2)cc1 ?
HSV replic up: inactive; bCat nuc transl: -3.1; MT stabilizer: 4.3; L major viab: 10.4; Dynein cargo inh: -0.422

How did Cc1nc2ccccn2c1C(=O)N/N=C/c1ccc([N+](=O)[O-])o1 do in these assays?
HSV replic up: inactive; bCat nuc transl: 14.2; MT stabilizer: 3.0; L major viab: 100.0*; Dynein cargo inh: -3.1

What do the screens show for `COc1ccc(S(=O)(=O)N2CCC(N3CCN(Cc4ccccc4)CC3)CC2)cc1`?
HSV replic up: inactive; bCat nuc transl: 2.0; MT stabilizer: 3.4; L major viab: 87.0*; Dynein cargo inh: -0.159

What do the screens show for `COc1ccc(-n2c(SCC3CNC(=O)O3)nnc2-c2ccc(Cl)cc2)cc1` (centres undefined)?
HSV replic up: inactive; MT stabilizer: 2.6; L major viab: 92.4*; Dynein cargo inh: -0.368

Results for Cc1ccc(Cl)cc1N1CCN(S(=O)(=O)c2cccc(S(=O)(=O)N3CCCC3)c2)CC1 ?
HSV replic up: inactive; bCat nuc transl: 4.7; MT stabilizer: 4.1; L major viab: 60.8*; Dynein cargo inh: 0.216

How did Cc1ccccc1NC(=S)N(Cc1cccnc1)Cc1ccco1 do in these assays?
HSV replic up: inactive; bCat nuc transl: 0.6; MT stabilizer: 0.9; L major viab: 96.9*; Dynein cargo inh: -0.363

Results for CN(C1CCCCC1)S(=O)(=O)c1ccc(NC(=O)Cn2nc(-c3ccc(F)cc3)ccc2=O)cc1 ?
HSV replic up: inactive; bCat nuc transl: -0.7; MT stabilizer: 0.6; L major viab: 9.0; Dynein cargo inh: -0.409

How did O=C1OC(N2CCN(C/C=C/c3ccccc3)CC2)c2ccccc21 (centres undefined) do in these assays?
bCat nuc transl: -3.6; MT stabilizer: 2.5; L major viab: 55.8*; Dynein cargo inh: 0.48

What do the screens show for `O=C(COC(=O)c1cccc(O)c1)Nc1ccc(OC(F)F)cc1`?
HSV replic up: inactive; bCat nuc transl: -0.2; MT stabilizer: 1.9; L major viab: -1.2; Dynein cargo inh: 0.29

Results for Cc1cc(N=CC2=C(O)CC(C)(C)CC2=O)no1 ?
HSV replic up: inactive; bCat nuc transl: -4.9; MT stabilizer: 3.3; L major viab: -3.6; Dynein cargo inh: 0.182

Results for COc1ccccc1C(=O)N/C(=C\c1ccc(Br)cc1)C(=O)NCCC(=O)O ?
HSV replic up: inactive; bCat nuc transl: -1.7; MT stabilizer: 2.2; L major viab: -9.7; Dynein cargo inh: -0.539

How did CN1CCN(S(=O)(=O)c2ccc(N3CCN(C(c4ccccc4)c4ccccc4)CC3)nc2)CC1 do in these assays?
HSV replic up: inactive; bCat nuc transl: -3.3; MT stabilizer: 2.2; L major viab: 100.0*; Dynein cargo inh: 0.134
